The record followed here is ChEMBL document CHEMBL1123060, “Substrate specificity of pyroglutamylaminopeptidase” (J Med Chem, 1985).

A short description of series [1]: Inhibition of pyroglutamylaminopeptidase at a dose of 13.02 mM relative to 2-Oxo-hexahydro-pyrimidine-4-carboxylic acid. The following applies: 13020 µM. The gist of the method:
(§1)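 Enzyme purchased commercially, 5.5 units per digestion in pH 8.0 phosphate deblocking buffer (5% glycerol, 5 mM DTT, 10 mM EDTA, N2/Ar-purged). Preincubated 3 min at 37 °C, then substrate plus Leu internal standard added with the inhibitor at the stated level and digested 180 min at 37 °C. Gly-Ile released was quantitated by amino acid analysis. Values are cleavage relative to the uninhibited digest (set to 1.0), from a single experiment.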

The nature of series [2]: Inhibition of pyroglutamylaminopeptidase at a dose of 13.02 mM relative to Pyrrolidin-2-one-CO-Gly-Ile. The following applies: 13020 µM. In a few lines: as §1
Series [3] in a line: Inhibition of pyroglutamylaminopeptidase at a dose of 6.51 mM relative to Pyrrolidin-2-one-CO-Gly-Ile. The following applies: 6510 µM. In a few lines: as §1
Series [4] can be described thus: Inhibition of pyroglutamylaminopeptidase at a dose of 6.51 mM relative to 2-Oxo-hexahydro-pyrimidine-4-carboxylic acid. The following applies: 6510 µM. In a few lines:
as §1

A short description of series [5]: Inhibition of pyroglutamylaminopeptidase at a dose of 8.32 mM relative to Pyrrolidin-2-one-CO-Gly-Ile. The following applies: 8320 µM. In a few lines:
as §1

A short description of series [6]: Inhibition of pyroglutamylaminopeptidase at a dose of 16.64 mM relative to 2-Oxo-hexahydro-pyrimidine-4-carboxylic acid. As to conditions: 16640 µM. The gist of the method: as §1
A short description of series [7]: Inhibition of pyroglutamylaminopeptidase at a dose of 8.32 mM relative to 2-Oxo-hexahydro-pyrimidine-4-carboxylic acid. As to conditions: 8320 µM. The gist of the method:
as §1

Series [8] can be described thus: Inhibition of pyroglutamylaminopeptidase at a dose of 16.64 mM relative to Pyrrolidin-2-one-CO-Gly-Ile. As to conditions: 16640 µM. The gist of the method:
as §1

On to `O=C1NCC(C(=O)O)N1` (configuration not stated), for which the Hydrolysis rate was determined as 0.308 in series [1], 0.707 in series [2], 0.854 in series [3] and 0.533 in series [4].
Consider `O=C1NCCC(C(=O)O)N1` (configuration not stated), for which the Hydrolysis rate was found to be 0.889 in series [5], 0.752 in series [6], 0.86 in series [7] and 0.884 in series [8].
Take `O=C1CC[C@@H](C(=O)O)N1` [PIDOLIC ACID]: the Hydrolysis rate in series [1] came out at 0.093; in series [2], 0.333; in series [3] it was 0.586; in series [4] it was 0.206.
